RORA inh – blocks the human nuclear receptor RORA; 65,000 compounds, 0.43% hits; P35398; CHO-K1 Gal4-RORA LBD luciferase reporter, luminescence; AID 561; inhibition, % at 10 µM;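 active = inhibition above the mean of all tested compounds plus 3 SD, cut at about 52% in these data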
Target sequence (P35398 whole entry, looked up, the tested form may be a part): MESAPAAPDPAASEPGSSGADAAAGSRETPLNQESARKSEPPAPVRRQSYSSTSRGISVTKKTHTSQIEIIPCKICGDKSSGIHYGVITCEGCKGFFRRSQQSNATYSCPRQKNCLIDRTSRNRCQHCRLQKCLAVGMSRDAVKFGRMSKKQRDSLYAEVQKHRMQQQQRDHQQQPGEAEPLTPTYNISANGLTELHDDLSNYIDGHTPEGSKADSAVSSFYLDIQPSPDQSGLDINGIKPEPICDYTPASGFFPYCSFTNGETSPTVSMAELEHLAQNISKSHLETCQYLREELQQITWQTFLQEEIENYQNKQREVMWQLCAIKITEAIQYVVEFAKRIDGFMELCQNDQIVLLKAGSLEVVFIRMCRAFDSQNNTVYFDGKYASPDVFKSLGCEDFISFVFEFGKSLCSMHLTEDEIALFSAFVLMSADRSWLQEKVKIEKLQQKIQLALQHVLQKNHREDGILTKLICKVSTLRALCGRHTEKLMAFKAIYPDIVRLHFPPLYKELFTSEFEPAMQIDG
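Test system: CHO-K1 cells with Gal4-hRORA LBD fusion and pG5-luc reporter / Compound: single concentration per compound, 10 µM final / Schedule: 20 h compound treatment, 37 °C / Signal: luminescence from basal luciferase reporter expression / Read-out: % inhibition / Control set: mock-transfected cells as 100%, +RORA DMSO cells as 0% / Replicates: tested once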
Numbers stand for hits; 0 = inactive. The full list was thinned out, with hits kept by preference.

SMILES	RORA inh
O=c1c2[nH]c3ccccc3c2ncn1C1CCCCC1	0
O=C1c2ccccc2C(=O)N1CNc1ccccc1	0
CCOC(=O)C1=C(C)NC(=O)NC1c1ccc(NC(C)=O)cc1 (stereo not given)	0
COc1cccc(-n2c(SC)nnc2-c2cnccn2)c1	0
COC(=O)C(O)(NC(=O)NC(C)=O)C(F)(F)F (stereo not given)	0
Cn1c(-c2ccc(Br)o2)nc2ccccc21	0
Clc1ccc(-n2ncc3c(NCC4CCCO4)ncnc32)cc1 (stereo not given)	0
Nc1nc(-c2ccc3c(c2)OCCO3)cs1	0
O=S1(=O)Nc2c(ccc3cccnc23)-c2ccccc21	73.9
O=C(c1ccccc1)C(CCC(CN1CCOCC1)C(=O)c1ccccc1)CN1CCOCC1 (stereo not given)	56
COc1ccc(-n2nnc3c(SCC(=O)NCc4ccco4)ncnc32)cc1	0
c1ccc(-c2noc(-c3ccc4c(c3)OCO4)n2)nc1	78
O=C(c1ccccc1)c1ccc(N2CCOCC2)c(F)c1	0
COc1ccc(-n2ncc3c(N(C)C4CCCCC4)ncnc32)cc1	75.5
COc1cccc(C(=O)Nc2ccccc2N2CCCC2)c1	0
CCOc1ccc(-c2cc(CCCC(=O)Nc3cccc(OC)c3)no2)cc1	0
Cc1cc(C)cc(-n2cc3c(=O)n(C)c(=O)n(C)c3c2)c1	0
O=C(NCc1cccs1)c1noc2c1CCCC2	0
CC(C)n1c(=S)[nH]c2c1c(=O)[nH]c(=O)n2C	0
Cc1cc(-c2nnco2)c(C)n1-c1ccccc1	0
CCCC(=O)Nc1nc2ccc(OC)cc2s1	0
O=C(c1ccc(S(=O)(=O)N2CCOCC2)cc1)N1CCN=C1SCc1cccnc1	0
Cc1ccccc1Cn1ccc(NC(=O)c2onc(C)c2Cl)n1	0
COC(=O)c1ccc(CSc2nc3c(c(=O)n2-c2ccc(Br)cc2)SCC3)o1	0
O=C(Nc1ccc(-c2noc(CCc3ccccc3)n2)cc1)c1ccco1	0
SMILES	RORA inh
CCOC(=O)c1ccccc1NC(=O)CSc1nnnn1C1CCCCC1	0
O=C(NCC1CCCO1)c1ccc2nc(N3CCCCC3)sc2c1 (stereo not given)	0
CC(=O)CC(C)=NCCN=C(C)CC(C)=O	0
CC(C)(C)c1ccc(-c2nnc(SCC(=O)O)n2N)cc1	0
CCC(C)C(NC(=O)OC(C)(C)C)C(=O)NC(C(=O)N1CCCC1C(N)=O)C(C)CC (stereo not given)	0
CNc1nc(C)nc(-c2ccccc2O)n1	0
NC(=O)c1ccc(NC(=O)CCCc2nc(-c3ccccc3Cl)no2)cc1	0
NCCCCCc1nnc(SCc2ccccc2Cl)o1	57
Brc1ccc(-c2cn3cccnc3n2)cc1	0
CCN(c1ccccc1)c1ncnc2c1cnn2-c1ccccc1	0
CC1CC(C)CN(C(=O)CSc2nnc(-c3ccc(Cl)s3)o2)C1 (stereo not given)	0
CCCN(CCC)S(=O)(=O)c1ccc(C(=O)Nc2nnc(-c3cccc(OC)c3)o2)cc1	0
CCOC(=O)c1c(C)[nH]c(C)c1C(=O)CSc1nnc(-c2ccncc2)n1C	0
CCOc1ccccc1N(CC(=O)NCC1CCCO1)C(=O)CCC(=O)Nc1ccccn1 (stereo not given)	0
CCCCOC(=O)c1[nH]c2c(c1C)C(=O)CC(c1cc(OC)c(OC)c(OC)c1)C2 (stereo not given)	64
c1ccc(-n2ncc3c(NCC4CCCO4)ncnc32)cc1 (stereo not given)	0
CCOC(=O)N1CCN(C(=O)CCc2ccc(S(=O)(=O)NCCc3ccccc3)cc2)CC1	0
Cc1csc(NC(=O)CSc2nnc(-c3ccoc3C)o2)n1	0
CCN(CC)C(=O)c1sc2nc(-c3ccc(OC)cc3)cn2c1C	0
CCn1c(SCC(=O)c2c(N)n(C)c(=O)n(C)c2=O)nc2sc(C)c(C)c2c1=O	0
CCS(=O)(=O)N1CCCC(c2nc(-c3cccc(OC)c3)no2)C1 (stereo not given)	0
O=C(NC1CCCCC1)C1CCN(S(=O)(=O)N2CCOCC2)CC1	0
COC(=O)c1nnn(CC(=O)Nc2cccc(Cl)c2)c1C(=O)OC	0
Cn1c(-n2c(CCN3C(=O)c4ccccc4C3=O)nc3ccccc3c2=O)nc2ccccc21	0
CCCCN(CCCC)S(=O)(=O)c1ccc(C(=O)Nc2nnc(CSC)o2)cc1	61
SMILES	RORA inh
O=C(COc1ccccc1)n1nc(-c2ccc(Cl)cc2)nc1NCc1ccco1	0
CCC(NC(=O)Nc1ncccc1C)(C(F)(F)F)C(F)(F)F	0
COc1ccc(-n2c(=O)c3ccccc3n(CC(=O)NC3CCCC3)c2=O)c(OC)c1	0
CCC(=O)Nc1ccc(C(=O)Nc2ccc3c(c2)OCO3)cc1	0
CCCCNc1cc(C)nc(NCc2ccccc2)n1	57
CCOC(=O)c1c(C)n(CC(COC(C)=O)OC(C)=O)c2ccc(OC(C)=O)cc12 (stereo not given)	0
COc1ccc(CCC(=O)NCc2cnn(C)c2)cc1	0
Cc1nc2cc(NC(=O)NCCC3=CCCCC3)ccc2o1	0
COc1ccc(Cl)cc1NC(=O)CN(C1CCCCC1)S(C)(=O)=O	0
Cc1csc(SCCn2c(N3CCCC3)nc3c2c(=O)[nH]c(=O)n3C)n1	0
Cc1ccccc1NC(=O)N1CCCC(c2nc(-c3ccc(C(C)C)cc3)no2)C1 (stereo not given)	53.6
Clc1ccc(-c2nnc(NC3=NCCCCC3)o2)cc1	65
CC(=O)Nc1ccc(S(=O)(=O)NCCNC(=O)c2ccccc2F)cc1	0
COCCN(CCOC)c1ncnc2c1cnn2-c1ccc(Cl)cc1	0
CC1(C)OC(=O)N(c2cccnc2)C1(C)O (stereo not given)	0
Cc1cccc(-n2ncc3c(N(CCO)CCO)ncnc32)c1	0
CCCS(=O)(=O)c1nnnn1-c1cccc(OC)c1	82
CC(C)(C)c1ccc(-c2noc(CCC(N)=O)n2)cc1	88
Cc1cccc(N(Cc2cc3ccccc3[nH]c2=O)C(=O)c2ccco2)c1C	0
COC(=O)CSc1nnc2c(C)cc3cc4c(cc3n12)OCCO4	0
O=c1oc2c3c4c(cc2cc1-c1nc2ccccc2[nH]1)CCCN4CCC3	0
Cc1nc2nc(COc3ccccc3)[nH]n2c(=O)c1Cl	0
CC(OC(=O)c1ccco1)C(=O)NCc1cccs1 (stereo not given)	0
c1ccn2c(SCc3cn4ccsc4n3)nnc2c1	0
CC(=O)C(C)Oc1ccc2c3c(c(=O)oc2c1C)CCCC3 (stereo not given)	0
SMILES	RORA inh
CCCCOc1ncnc2c1[nH]c1ccc(F)cc12	70
Cc1cc(NC(=O)c2noc3c2CCCCC3)no1	0
CC(C)(C)c1ccc(C(=O)N2CCC(C(=O)NCc3ccncc3)CC2)cc1	0
CN(C)S(=O)(=O)n1cnc(-c2ccccc2)c1-c1ccccc1	0
COc1cc(CSc2nnnn2-c2ccc(C)cc2)cc(OC)c1OC	72
CCc1ccc(NC2=NC(C(=O)NC3CCCCC3)CC(=O)N2)cc1 (stereo not given)	0
Cc1noc(C(=O)Nc2ccc3c(c2)OCO3)c1Cl	0
COc1ccccc1-c1nnc(NC(=O)c2ccc(S(=O)(=O)N(C)C)cc2)o1	0
CC(C)Cn1c(N)c(C(=O)CSc2ccc3c(c2)OCCO3)c(=O)n(C)c1=O	78
Cc1cc(NC(=O)c2ccc3c(c2)OCCO3)no1	59
O=C(COc1ccc(Cl)cc1)NCc1nnc(SCC(=O)NCCc2ccccc2)o1	0
O=C(Nc1nc2ccccc2[nH]1)c1ccccc1F	86
COc1ccc2c(c1)sc1nc(-c3ccccc3)cn12	92
COC(=O)c1c(-c2cccs2)csc1NC(=O)c1cccnc1	0
Cc1nn(Cc2nc(-c3cccs3)no2)c(C)c1Br	0
